Data from ChEMBL document CHEMBL4364340, “Discovery of N-(1-Acryloylazetidin-3-yl)-2-(1H-indol-1-yl)acetamides as Covalent Inhibitors of KRASG12C” (ACS Med Chem Lett, 2019).
≈ marks a conversion by molar mass, not a printed value.

Legend:
GTPase KRas [1] = target: GTPase KRas (Homo sapiens, UniProt P01116, G12C); test: Inhibition of KRAS G12C mutant in human MIAPaCa2 cells assessed as reduction in EGF-induced ERK1/2 phosphorylation incubated for 4 hrs followed by EGF addition by luminescence based assay; type: cell-based
[2] = system: GTPase KRas (Homo sapiens), P01116 [G12C]; test: Inhibition of KRAS G12C mutant (unknown origin) at 10 uM incubated for 0.02 hrs in presence of GDP by rapidfire mass spectrometry analysis relative to control
Procedure, shortened: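 Intact-protein mass spectrometry of covalent adduct formation at Cys12 of GDP-bound KRASG12C. Test compound at 10 μM, with read-outs at 0.02, 0.2, 2 and 20 h. Values are the relative % of protein bound, measured directly under pseudo-first-order conditions. Earlier incubations in the paper used 2 μM protein.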

[3] = system: GTPase KRas (Homo sapiens), P01116 [G12C]; test: Inhibition of KRAS G12C mutant (unknown origin) assessed as pseudo first order rate constant incubated for 0.02 to 20 hrs in presence of GDP by rapidfire mass spectrometry analysis
Procedure, shortened: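 GDP-bound KRASG12C (2 μM) with 10 μM compound. Intact-protein MS measures covalent adduct at Cys12 after 0.02, 0.2, 2 and 20 h. Conversions between 10% and 90% are converted to kobs/[I] (M–1 s–1) under pseudo-first-order kinetics.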

[4] = system: GTPase KRas (Homo sapiens), P01116 [G12C]; test: Inhibition of KRAS G12C mutant (unknown origin) at 10 uM incubated for 2 hrs in presence of GDP by rapidfire mass spectrometry analysis relative to control
Procedure, shortened: (§1)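 GDP-bound KRASG12C (2 μM) incubated with 10 μM compound. Intact-protein mass spectrometry quantifies relative % covalent adduct at Cys12 at the stated time point.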

[5] = Half life of compound in phosphate buffer at pH 7.4 in presence of GSH by LC/MS analysis; type: physicochemical; conditions: phosphate buffer with GSH
Procedure, shortened: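 Intrinsic thiol reactivity toward 5 mM glutathione. Half-life is taken from the rate at which parent compound disappears.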

[6] = system: GTPase KRas (Homo sapiens), P01116 [G12C]; test: Inhibition of KRAS G12C mutant (unknown origin) at 10 uM incubated for 0.2 hrs in presence of GDP by rapidfire mass spectrometry analysis relative to control; procedure, shortened: as §1
[7] = system: GTPase KRas (Homo sapiens), P01116 [G12C]; test: Inhibition of KRAS G12C mutant (unknown origin) at 10 uM incubated for 20 hrs in presence of GDP by rapidfire mass spectrometry analysis relative to control; procedure, shortened: as §1
GTPase KRas [8] = target: GTPase KRas (Homo sapiens, UniProt P01116, C118A/G12C); test: Inhibition of GDP bound N terminal His-tagged KRAS G12C/C118A mutant (unknown origin) (1 to 169 residues) assessed as reduction in SOS-mediated guanine nucleotide exchange preincubated for 2 hrs followed by addition of SOS and GTP and measured after 1 hr by alphascreen assay
Procedure, shortened: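 Inhibitor preincubated with protein 2 h, then SOS1 and GTP added to exchange GTP into the nucleotide site. GTP loading read as proximity of RAF Ras-binding domain, which binds only active KRAS. IC50 from dose response.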

[9] = Half-life in rat at 10 mg/kg, po; type: ADME, organism-based; conditions: in vivo
Procedure, shortened: (§2)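 Mouse and rat PK: single 1 mg/kg iv dose given in 100% DMSO, and 10 mg/kg po dose given in 1% Tween 80, 2% HPMC, 97% water.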

MIA PaCa-2 = test: Cytotoxicity against human MIAPaCa2 cells assessed as reduction in cell viability measured after 72 hrs by Celltiter-Glo luminescent cell viability assay; type: functional, cell-based; conditions: MIA PaCa-2, 72 h
Procedure, shortened: (§3)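 Cell viability in MIA PaCa-2 (KRAS p.G12C) or A549 (KRAS p.G12S) cells, read by CellTiter-Glo luminescence.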

[10] = Intrinsic clearance in human liver microsomes at 1 uM measured after 30 mins in presence of NADPH by LC-MS analysis; type: ADME, Microsome; conditions: read-out: CLH
[11] = Hepatic intrinsic clearance in human hepatocytes assessed per 10^6 cells at 0.5 uM after 60 mins; type: ADME, cell-based, Hepatocyte; conditions: read-out: CLH
Procedure, shortened: (§4)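 Intrinsic clearance in mouse, rat or human hepatocytes. Compound at 0.5 μM, 0.5 million cells/mL, incubated 60 min.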

[12] = Hepatic intrinsic clearance in mouse hepatocytes assessed per 10^6 cells at 0.5 uM after 60 mins; type: ADME, cell-based, Hepatocyte; conditions: read-out: CLH; procedure, shortened: as §4
[13] = Plasma protein binding in rat assessed as unbound fraction at 5 uM by ultracentrifugation method; type: ADME, cell-free
Procedure, shortened: (§5)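 Plasma protein binding measured by ultracentrifugation, compound at 5 μM.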

[14] = Clearance in mouse at […]; type: ADME, organism-based; conditions: in vivo; procedure, shortened: as §2
A549 = test: Cytotoxicity against human A549 cells assessed as reduction in cell viability measured after 72 hrs by Celltiter-Glo luminescent cell viability assay; type: functional, cell-based; conditions: A549, 72 h; procedure, shortened: as §3
[15] = Oral bioavailability in rat at 10 mg/kg; type: ADME, organism-based; conditions: in vivo; procedure, shortened: as §2
[16] = Volume of distribution at steady state in mouse at […]; type: ADME, organism-based; conditions: in vivo; procedure, shortened: as §2
[17] = Hepatic intrinsic clearance in rat hepatocytes assessed per 10^6 cells at 0.5 uM after 60 mins; type: ADME, cell-based, Hepatocyte; conditions: read-out: CLH; procedure, shortened: as §4
[18] = Plasma protein binding in human assessed as unbound fraction at 5 uM by ultracentrifugation method; type: ADME, cell-free; procedure, shortened: as §5
[19] = Intrinsic clearance in rat liver microsomes at 1 uM measured after 30 mins in presence of NADPH by LC-MS analysis; type: ADME, Microsome; conditions: read-out: CLH
[20] = Half-life in mouse at 10 mg/kg, po; type: ADME, organism-based; conditions: in vivo; procedure, shortened: as §2
[21] = Plasma protein binding in mouse assessed as unbound fraction at 5 uM by ultracentrifugation method; type: ADME, cell-free; procedure, shortened: as §5
[22] = Solubility of compound in FASIIF measured after 72 hrs by HPLC; type: physicochemical; conditions: FaSSIF
Procedure, shortened: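 Solubility in fasted-state simulated intestinal fluid, measured by HPLC after equilibration at room temperature for 72 h.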

[23] = Oral bioavailability in mouse at 10 mg/kg; type: ADME, organism-based; conditions: in vivo; procedure, shortened: as §2
[24] = Intrinsic clearance in mouse liver microsomes at 1 uM measured after 30 mins in presence of NADPH by LC-MS analysis; type: ADME, Microsome; conditions: read-out: CLH
[25] = Volume of distribution at steady state in rat at […]; type: ADME, organism-based; conditions: in vivo; procedure, shortened: as §2
[26] = Clearance in rat at […]; type: ADME, organism-based; conditions: in vivo; procedure, shortened: as §2

SMILES | IC50 (GTPase KRas [1]) [nM] | inhibition [2] [%] | K [3] [M⁻¹ s⁻¹] | inhibition [4] [%] | half-life [5] [h] | inhibition [6] [%] | inhibition [7] [%] | other results
C=CC(=O)N1CC(NC(=O)Cn2c(C3CC3)c(C(=O)N3CCc4c(cccc4OC)C3)c3cc(Br)ccc32)C1 | 604 | 35 | 549 | 100 | 1.67 | 90 | – | –
C=CC(=O)N1CC(NC(=O)Cn2cc(C(=O)N3CCc4c(F)cccc4C3)c3cc(Br)ccc32)C1 | – | – | 247 | 100 | 1.67 | 77 | 100 | –
C=CC(=O)N1CC(NC(=O)Cn2c(C)c(C(=O)N3CCc4c(cccc4OC)C3)c3cc(Br)cc(C)c32)C1 | 299 | – | 83 | 100 | 1.67 | 39 | – | –
C=CC(=O)N1CC(NC(=O)Cn2cc(C(=O)N(C)Cc3ccccc3)c3cc(Br)ccc32)C1 | – | – | 6 | 35 | 1.67 | – | 100 | –
C=CC(=O)N1CC(NC(=O)COc2ccc(Br)cc2NC(=O)c2cc(C)no2)C1 | – | – | 2 | 11 | – | – | 63 | –
C=CC(=O)N1CC(NC(=O)COc2ccc(Br)cc2)C1 | – | – | 0.3 | – | – | – | – | –
C=CC(=O)N1CC(NC(=O)Cn2cc(C(=O)NCc3ccccc3)c3cc(Br)ccc32)C1 | – | – | 5 | 29 | 1.67 | – | 93 | –
C=CC(=O)N1CC(NC(=O)Cn2cc(C(=O)N3CCc4cc(Cl)ccc4C3)c3cc(Br)ccc32)C1 | – | – | 132 | 100 | 1.67 | 55 | 100 | –
C=CC(=O)N1CC(NC(=O)Cn2cc(C(=O)N3CCc4cc(F)ccc4C3)c3cc(Br)ccc32)C1 | – | – | 326 | 100 | 1.67 | 86 | 100 | –
C=CC(=O)N1CC(NC(=O)Cn2c(C)c(C(=O)N3CCc4c(cccc4OC)C3)c3cc(Cl)cc(C)c32)C1 | – | 40 | 583 | 100 | 1.67 | 85 | 100 | –
C=CC(=O)N1CC(NC(=O)Cn2cc(C(=O)N3CCc4c(cccc4OC)C3)c3cc(Br)cc(C)c32)C1 | – | – | > 400 | 100 | 1.67 | 100 | 100 | –
C=CC(=O)N1CC(NC(=O)Cn2c(C)c(C(=O)N3CCc4c(cccc4OC)C3)c3cc(Br)ccc32)C1 | 1680 | 14 | 256 | 100 | 1.67 | 91 | 100 | –
C=CC(=O)N1CC(NC(=O)Cn2cc(C(=O)N3CCc4c(cccc4OC)C3)c3cc(Br)ccc32)C1 | 11400 | 13 | 230 | 100 | 1.67 | 92 | 100 | –
C=CC(=O)N1CC(NC(=O)Cn2cc(C(=O)N3CCc4c(Cl)cccc4C3)c3cc(Br)ccc32)C1 | – | – | 188 | 100 | 1.67 | 67 | 100 | –
C=CC(=O)N1CC(NC(=O)COc2ccc(Br)cc2C(=O)N2CC=C(c3ccccc3)C2)C1 | 11300 | – | 26 | – | 1.67 | – | – | IC50 (GTPase KRas [8]): 2780 nM
C=CC(=O)N1CC(NC(=O)Cn2cc(C(=O)NCCc3ccccc3)c3cc(Br)ccc32)C1 | – | – | 12 | 59 | 1.67 | – | 100 | –
C=CC(=O)N1CC(NC(=O)Cn2c(C3CC3)c(C(=O)N3CCc4c(cccc4OC)C3)c3cc(Cl)cc(C)c32)C1 | – | 69 | 2640 | 100 | 1.33 | 94 | 100 | half-life [9]: 0.7 h; IC50 (MIA PaCa-2): 67 nM; microsomal CLint at 1 µM [10]: 161 µL/min/mg; hepatocyte CLint at 0.5 µM [11]: 53 µL/min/1e6 cells; hepatocyte CLint at 0.5 µM [12]: 228 µL/min/1e6 cells; fraction unbound at 5 µM [13]: 0.02; CL/F [14]: 107 mL/min/kg; IC50 (A549): 9330 nM; bioavailability [15]: < 1%; Vdss [16]: 2.9 L/kg; hepatocyte CLint at 0.5 µM [17]: 293 µL/min/1e6 cells; fraction unbound at 5 µM [18]: 0.04; microsomal CLint at 1 µM [19]: 197 µL/min/mg; half-life [20]: 0.9 h; fraction unbound at 5 µM [21]: 0.02; solubility at 72 h [22]: 252 µM (≈ 141 µg/mL); bioavailability [23]: 8%; microsomal CLint at 1 µM [24]: 708 µL/min/mg; Vdss [25]: 2.6 L/kg; CL/F [26]: 65 mL/min/kg
C=CC(=O)N1CC(NC(=O)Cn2c(C)c(C(=O)N3CCc4c(cccc4OC)C3)c3cc(Cl)ccc32)C1 | 3550 | – | 69 | 100 | 1.67 | 34 | 100 | –
C=CC(=O)N1CC(NC(=O)Cn2ccc3cc(Br)ccc32)C1 | – | – | 2 | 14 | 1.67 | – | 67 | IC50 (GTPase KRas [8]): > 250000 nM
C=CC(=O)N1CC(NC(=O)Cn2cc(C(=O)N3CCc4ccccc4C3)c3cc(Br)ccc32)C1 | – | 0 | 308 | 100 | 1.67 | 100 | 100 | –
